# Where no end group is shown, it is not given here. [ ]: non-standard residue; d: D form. The star is where a group is joined. FITC = O=C1OC2(c3ccc(O)cc3Oc3cc(O)ccc32)c2ccc(NC(=S)*)cc21; pY = N[C@@H](Cc1ccc(OP(=O)(O)O)cc1)C(=O)O
# How the values were obtained:
# [1] = system: Csk^AS; assay: Reconstituted cellular system for Lck activation; assay type: cell-based; settings: HEK 293 cells with CD45, Csk^AS, 3-IB-PP1 5 μM, 1 min, 37 °C, immunoblot
# [2] = system: Csk^AS; settings: analog-sensitive allele of Csk; ref Schoenborn et al., 2011; cited from earlier work
# [3] = system: tyrosine phosphatases; assay: Total protein phosphotyrosine immunoblot after pervanadate treatment; assay type: cell-based, human; settings: J.Lck cells, Lck Y192E/A variants; pervanadate 100 μM; immunoblot (Figure S2B)
# How it was run: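 Jurkat-derived cells grown in RPMI with 10% FBS and 2 mM glutamine at 37 °C, 5% CO2. Lck-reconstituted lines checked by immunoblot and sequencing. Cells rinsed in RPMI, resuspended at 5 × 10^6 cells/mL and rested 15 min at 37 °C, then left unstimulated or given pervanadate (100 μM). Lysis in 1% NP-40 (final) with […], NaF, EDTA, PMSF, protease inhibitors and PP2 (25 μM). Immunoblot read-out.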
# [4] = system: J.Lck cells; assay: Intracellular calcium measurement by flow cytometry; assay type: cell-based, human; settings: J.Lck cells expressing Lck Y192E/A variants; Indo-1 AM, 37 °C, flow cytometry (Figure S2)
# [5] = molecular target: GST Lck SH2 Y192E (human Lck SH2 domain, residues 123-227) (human, UniProt P06239 123-227, Y192E); assay: fluorescence polarisation
# [6] = molecular target: GST Lck SH2 protein (human Lck SH2 domain, residues 123-227, WT) (human, UniProt P06239 123-227); assay: fluorescence polarisation
# Chain of GST Lck SH2 protein (human Lck SH2 domain, residues 123-227, WT) (P06239 123-227): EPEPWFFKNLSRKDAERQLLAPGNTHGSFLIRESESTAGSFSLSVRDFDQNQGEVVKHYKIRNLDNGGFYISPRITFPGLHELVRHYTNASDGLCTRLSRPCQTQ
# Chain of GST Lck SH2 Y192E (human Lck SH2 domain, residues 123-227) (P06239 123-227 Y192E): as the sequence (P06239 123-227) above, with Y70E counted along it
molecule,measurement,setting,value
CC(C)(C)n1nc(Cc2cccc(I)c2)c2c(N)ncnc21 [3-IB-PP1],CD8/ζ-chain phosphorylation upon Csk^AS inhibition,"[1]; N=3, Lck Y192E/A variants",only a minimal increase
same,C-terminal tail (Y505) phosphorylation upon Csk^AS inhibition,"[1]; CD8/ζ, N=3, Lck Y192F",the Y192F mutant is dephosphorylated by CD45
same,inhibition of Csk^AS,[2],inhibited
pervanadate,Lck autophosphorylation upon pervanadate treatment,[3],robust autophosphorylation
C[C@H](CCC(=O)O)C[C@H](C)C[C@H](C)C(=O)/C=C(\O)[C@H](C)C[C@H](C)C/C=C/[C@@H](C)[C@@H](O)[C@@H](C)[C@@H](O)C[C@@H]1CC[C@@](C)([C@H]2CC[C@@](C)([C@@H](C)O)O2)O1 [ionomycin],calcium response to ionomycin,[4],responded robustly
"{FITC}-TEGQ[pY]QPQP [FITC-TEGQ[pY]QPQP, phosphopeptide of the Lck C-terminal tail]",binding result,[5],binds
same,binding result,[6],binds

# From publication PMC5558854 (Molecular cell, 2017)
